ChEMBL document CHEMBL1143728, “Anti-inflammatory benzenoids from Antrodia camphorata” (J Nat Prod, 2007)
pIC50: −log10 of the molar value.

system: Neutrophil; experiment: Inhibition of fMLP-induced superoxide production in human neutrophils; format: functional, cell-based
Method in brief: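 Neutrophils from venous blood of healthy volunteers (20-35 years), isolated by double-gradient Ficoll-Hypaque centrifugation with hypotonic lysis of red cells. Cells at 1 × 10⁶ cells/mL preincubated with test agent (100 µmol/L) 5 min at 37 °C, then stimulated with fMLP (1 µmol/L) in presence of ferricytochrome c (0.5 mg/mL). Extracellular superoxide read continuously by ferricytochrome c reduction at 550 nm. Inhibition % = [(control−resting)−(compound−resting)]/(control−resting) × 100. Three independent experiments, SEM; ibuprofen positive control.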

SMILES | pIC50
C=C(CC[C@@H](C(=O)O)[C@H]1CC[C@@]2(C)C3=CC[C@H]4C(C)(C)[C@@H](O)CC[C@]4(C)C3=CC[C@]12C)C(C)C [DEHYDROEBURICOIC ACID] | 4.11
C=C(CC[C@@H](C)[C@H]1CC[C@H]2C3=C(C(=O)C[C@]12C)[C@@]1(C)CCC(=O)[C@@H](C)[C@@H]1CC3=O)[C@H](C)C(=O)O [ANTCIN B] | 5.01
C[C@H]1[C@H](O)CC[C@@H]2[C@]1(C)CC[C@H]1[C@@]2(C)CC[C@@]2(C)[C@@H]3CC(C)(C)CC[C@]3(C)CC[C@]12C | < 4.00
C=C(CC[C@@H](C)[C@H]1CC[C@H]2C3=C(C(=O)C[C@]12C)[C@@]1(C)CCC(=O)[C@@H](C)[C@@H]1CC3)[C@H](C)C(=O)O [ANTICIN A] | 5.07
c1cc2c(cc1[C@H]1OC[C@H]3[C@@H]1CO[C@@H]3c1ccc3c(c1)OCO3)OCO2 [SESAMIN] | 4.04
CC(C)Cc1ccc(C(C)C(=O)O)cc1 (configuration not stated) [IBUPROFEN] | 4.56

Now from value to molecule:

pIC50 | SMILES
5.03 | C=C(C)C#Cc1c(OC)cc(OC)c(OC)c1C [ANTROCAMPHIN A]
< 4.00 | COc1cc(OC)c(OC)c(C)c1C#CC(C)=O [ANTROCAMPHIN B]
< 4.00 | COc1cc(C(=O)Cl)c(OC)c(OC)c1OC
< 4.00 | COc1c(C)c(-c2c(C)c(OC)c3c(c2OC)OCO3)c(OC)c2c1OCO2
< 4.00 | COc1cc(OC)c(OC)c(C)c1C#C[C@@]1(C)OC(=O)O[C@@]1(C)C#Cc1c(OC)cc(OC)c(OC)c1C [ANTRODIOXOLANONE]
4.58 | COc1cc(C)c(OC)c2c1OCO2
